# Reference: ChEMBL document CHEMBL5712901, “DOT1L inhibition blocks multiple myeloma cell proliferation by suppressing IRF4-MYC signaling” (2019)
# Activity calls are given as the source filed them. The calls are words filed in the database; no cut-off is given here.
# Tests used:
# RPMI-8226 [1] = assay: Antitumor activity against compound pretreated cells human RPMI-8226 cells at 1 uM for 3 days xenografted in SCID mouse assessed as reduction of tumor volume measured upto 36 days; assay type: functional, cell-based; details: time 39.0 day
# Summary of the method: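 Ex vivo pretreatment: RPMI-8226 cells exposed to 1 μM DOT1L inhibitor or DMSO for 3 days. Then 1 × 10^7 cells in 200 μl RPMI-1640 injected subcutaneously into the thighs of 6-week-old C.B-17 SCID mice, with drug-treated cells in the left thigh and DMSO cells in the right. Tumor measured every 3 days by calipers; volume = length × width²/2; n = 5, mean ± SEM.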
# RPMI-8226 [2] = assay: Induction of apoptosis in human RPMI-8226 cells assessed as early apoptotic cells at 1 uM for 3 days by annexin-V based propidium iodide staining based flow cytometric analysis (reference value: 3.02%); assay type: functional; details: time 3 day
# RPMI-8226 [3] = assay: Effect on human RPMI-8226 cells assessed as change in KLF2 mRNA level at 1 uM for 3 days by ChIP-qPCR analysis; assay type: functional, cell-based; details: time 3.0 day
# Summary of the method: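 ChIP-qPCR for H3K79me2 at IRF4-MYC signaling genes after 1 μM inhibitor or DMSO for 3 days. Signal normalized to input DNA. An intergenic region 28 kb upstream of KLF2 served as negative control. Mean of 3 replications ± SEM.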
# RPMI-8226 [4] = assay: Antiproliferative activity against human RPMI-8226 cells treated 3 days at 1 uM; assay type: functional, cell-based; details: time 3.0 day
# Summary of the method: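 Cell lines in 6-well plates, 2 × 10^4 to 8 × 10^5 cells/well, exposed to DOT1L inhibitor at 0.25-1 μM or DMSO, with medium and drug refreshed every 3 days. Viability read with Cell Counting Kit-8 on a microplate reader. Values normalized to untreated cells; mean of 3 replications ± SEM.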
# RPMI-8226 [5] = assay: Upregulation of IFN in human RPMI-8226 cells assessed as increase in ISG15 gene at 1 uM for 6 days by qRT-PCR analysis; assay type: functional, cell-based; details: time 6.0 day
# MM1.S [6] = assay: Upregulation of IFN in human MM1.S cells assessed as increase in IFIT1 gene at 1 uM for 6 days by qRT-PCR analysis; assay type: functional, cell-based; details: time 6.0 day
# MM1.S [7] = assay: Upregulation of HLA-DQB1 gene in human MM1.S cells at 1 uM for 6 days by; assay type: functional, cell-based; details: time 6.0 day
# MM1.S [8] = assay: Upregulation of RGS1 gene in human MM1.S cells at 1 uM for 6 days by; assay type: functional, cell-based; details: time 6.0 day
# RPMI-8226 [9] = assay: Upregulation of MYOF gene in human RPMI-8226 cells at 1 uM for 6 days by; assay type: functional, cell-based; details: time 6.0 day
# RPMI-8226 [10] = assay: Upregulation of MYO1F gene in human RPMI-8226 cells at 1 uM for 6 days by; assay type: functional, cell-based; details: time 6.0 day
# RPMI-8226 [11] = assay: Upregulation of CACNB3 gene in human RPMI-8226 cells at 1 uM for 6 days by; assay type: functional, cell-based; details: time 6.0 day
# MM1.S [12] = assay: Upregulation of ZNF862 gene in human MM1.S cells at 1 uM for 6 days by; assay type: functional, cell-based; details: time 6.0 day
# MM1.S [13] = assay: Upregulation of FNBP1L gene in human MM1.S cells at 1 uM for 6 days by; assay type: functional, cell-based; details: time 6.0 day
# Summary of the method: (§1)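 Human myeloma lines RPMI-8226 and MM.1S exposed to 1 μM DOT1L inhibitor, or DMSO, for 6 days. Whole-genome expression profiled on gene expression microarray.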
# MM1.S [14] = assay: Upregulation of SAP30L gene in human MM1.S cells at 1 uM for 6 days by; assay type: functional, cell-based; details: time 6.0 day
# RPMI-8226 [15] = assay: Upregulation of HLA-DRA gene in human RPMI-8226 cells at 1 uM for 6 days by; assay type: functional, cell-based; details: time 6.0 day
# RPMI-8226 [16] = assay: Upregulation of AIF1 gene in human RPMI-8226 cells at 1 uM for 6 days by; assay type: functional, cell-based; details: time 6.0 day
# RPMI-8226 [17] = assay: Upregulation of ANTXR2 gene in human RPMI-8226 cells at 1 uM for 6 days by; assay type: functional, cell-based; details: time 6.0 day
# MM1.S [18] = assay: Upregulation of RORC gene in human MM1.S cells at 1 uM for 6 days by; assay type: functional, cell-based; details: time 6.0 day
# MM1.S [19] = assay: Upregulation of TP53I3 gene in human MM1.S cells at 1 uM for 6 days by; assay type: functional, cell-based; details: time 6.0 day
# RPMI-8226 [20] = assay: Upregulation of HLA-DRB1 gene in human RPMI-8226 cells at 1 uM for 6 days by; assay type: functional, cell-based; details: time 6.0 day
# RPMI-8226 [21] = assay: Upregulation of CAPN2 gene in human RPMI-8226 cells at 1 uM for 6 days by; assay type: functional, cell-based; details: time 6.0 day
# RPMI-8226 [22] = assay: Upregulation of LY86 gene in human RPMI-8226 cells at 1 uM for 6 days by; assay type: functional, cell-based; details: time 6.0 day
# MM1.S [23] = assay: Upregulation of FCGR2B gene in human MM1.S cells at 1 uM for 6 days by; assay type: functional, cell-based; details: time 6.0 day; summary of the method: as §1
# KMS-12-PE [24] = assay: Upregulation of DOT1L in human KMS-12-PE cells by qRT-PCR analysis; assay type: functional, cell-based
# Summary of the method: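 Basal DOT1L transcript in untreated myeloma cell lines measured by qRT-PCR, normalized to ACTB; mean of 3 replicates with SEM.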
# MM1.S [25] = assay: Upregulation of HLA-DMB gene in human MM1.S cells at 1 uM for 6 days by; assay type: functional, cell-based; details: time 6.0 day; summary of the method: as §1
# RPMI-8226 [26] = assay: Upregulation of CTSH gene in human RPMI-8226 cells at 1 uM for 6 days by; assay type: functional, cell-based; details: time 6.0 day; summary of the method: as §1
# RPMI-8226 [27] = assay: Upregulation of IL1RAP gene in human RPMI-8226 cells at 1 uM for 6 days by; assay type: functional, cell-based; details: time 6.0 day
# MM1.S [28] = assay: Upregulation of PRDM8 gene in human MM1.S cells at 1 uM for 6 days by; assay type: functional, cell-based; details: time 6.0 day
# RPMI-8226 [29] = assay: Upregulation of ID2 gene in human RPMI-8226 cells at 1 uM for 6 days by; assay type: functional, cell-based; details: time 6.0 day
# RPMI-8226 [30] = assay: Upregulation of ALPK1 gene in human RPMI-8226 cells at 1 uM for 6 days by; assay type: functional, cell-based; details: time 6.0 day
# RPMI-8226 [31] = assay: Upregulation of PYCARD gene in human RPMI-8226 cells at 1 uM for 6 days by; assay type: functional, cell-based; details: time 6.0 day
# MM1.S [32] = assay: Upregulation of EMID1 gene in human MM1.S cells at 1 uM for 6 days by; assay type: functional, cell-based; details: time 6.0 day; summary of the method: as §1
# KMS-12-PE [33] = assay: Antiproliferative activity against human KMS-12-PE cells treated upto 14 days with replacement of fresh medium containing drug every 3 to 4 days by cell counting kit-8 method; assay type: functional, cell-based; details: time <= 14.0 day
# Summary of the method: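 Screen of histone methylation modifier inhibitors in 6-well plates at 3 × 10^4 to 1 × 10^5 cells/well. Drug at 1 μM or DMSO for up to 14 days, with medium and drug refreshed every 3-4 days. CCK-8 read on days 3-4 and 11-14. Values normalized to DMSO; mean of 5 replications ± SEM; unpaired two-sided t-test.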
# MM1.S [34] = assay: Upregulation of CHRNA6 gene in human MM1.S cells at 1 uM for 6 days by; assay type: functional, cell-based; details: time 6.0 day
# MM1.S [35] = assay: Upregulation of MYOF gene in human MM1.S cells at 1 uM for 6 days by; assay type: functional, cell-based; details: time 6.0 day
# RPMI-8226 [36] = assay: Upregulation of CHRNA6 gene in human RPMI-8226 cells at 1 uM for 6 days by; assay type: functional, cell-based; details: time 6.0 day; summary of the method: as §1
# MM1.S [37] = assay: Upregulation of SOAT2 gene in human MM1.S cells at 1 uM for 6 days by; assay type: functional, cell-based; details: time 6.0 day
# RPMI-8226 [38] = assay: Upregulation of ANXA2R gene in human RPMI-8226 cells at 1 uM for 6 days by; assay type: functional, cell-based; details: time 6.0 day
# MM1.S [39] = assay: Upregulation of ID1 gene in human MM1.S cells at 1 uM for 6 days by; assay type: functional, cell-based; details: time 6.0 day
# RPMI-8226 [40] = assay: Upregulation of FNBP1 gene in human RPMI-8226 cells at 1 uM for 6 days by; assay type: functional, cell-based; details: time 6.0 day
smiles,measurement,setting,value
CC(C)N(C[C@H]1O[C@@H](n2cnc3c(N)ncnc32)[C@H](O)[C@@H]1O)[C@H]1C[C@@H](CCc2nc3cc(C(C)(C)C)ccc3[nH]2)C1 [PINOMETOSTAT],Activity,RPMI-8226 [1],Active
same,Activity,RPMI-8226 [2],7.39%
same,Activity,RPMI-8226 [3],Active
same,Activity,RPMI-8226 [4],Active
same,Activity,RPMI-8226 [5],Active
same,Activity,MM1.S [6],Active
CC(C)N(CCCNC(=O)Nc1ccc(C(C)(C)C)cc1)C[C@H]1O[C@@H](n2cc(Br)c3c(N)ncnc32)[C@H](O)[C@@H]1O,Activity,MM1.S [7],Active
same,Activity,MM1.S [8],Active
same,Activity,RPMI-8226 [9],Active
same,Activity,RPMI-8226 [10],Active
same,Activity,RPMI-8226 [11],Active
same,Activity,MM1.S [12],Active
same,Activity,MM1.S [13],Active
same,Activity,MM1.S [14],Active
same,Activity,RPMI-8226 [15],Active
same,Activity,RPMI-8226 [16],Active
same,Activity,RPMI-8226 [17],Active
same,Activity,MM1.S [18],Active
same,Activity,MM1.S [19],Active
same,Activity,RPMI-8226 [20],Active
same,Activity,RPMI-8226 [21],Active
same,Activity,RPMI-8226 [22],Active
same,Activity,MM1.S [23],Active
same,Activity,KMS-12-PE [24],Active
same,Activity,MM1.S [25],Active
same,Activity,RPMI-8226 [26],Active
same,Activity,RPMI-8226 [27],Active
same,Activity,MM1.S [28],Active
same,Activity,RPMI-8226 [29],Active
same,Activity,RPMI-8226 [30],Active
same,Activity,RPMI-8226 [31],Active
same,Activity,MM1.S [32],Active
same,Activity,KMS-12-PE [33],inactive
same,Activity,MM1.S [34],Active
same,Activity,MM1.S [35],Active
same,Activity,RPMI-8226 [36],Active
same,Activity,MM1.S [37],Active
same,Activity,RPMI-8226 [38],Active
same,Activity,MM1.S [39],Active
same,Activity,RPMI-8226 [40],Active
